pIC50, pKi: −log10 of the molar value.
Tests used:
MT2 [1] = experiment: Anti-HIV activity based on inhibition of HIV-1 induced cytopathogenicity in MT-2 cells.; assay type: functional, cell-based; conditions: Homo sapiens
Procedure, shortened: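 IC50 from inhibition of HIV-induced cytopathic effect in MT-2 cells. Values with SD are means of at least three independent experiments; values without SD come from a single experiment.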

[2] = tested on: Human immunodeficiency virus; experiment: Inhibitory activity against wild type strain,HIV104pre.; assay type: functional, organism-based; conditions: Human immunodeficiency virus 1
Procedure, shortened: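 Activity against the wild-type strain HIV104pre was read as inhibition of HIV p24 antigen expression in peripheral blood mononuclear cells (PBMC).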

MT2 [3] = experiment: Cytotoxicity based on reduction of the viability of mock-infected MT-2 cells.; assay type: functional; conditions: Homo sapiens
Procedure, shortened: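 CC50 taken as the concentration reducing the viability of mock-infected (uninfected) MT-2 cells. Values with SD are means of at least three independent experiments; values without SD come from a single experiment.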

[4] = tested on: Human immunodeficiency virus 1; experiment: Anti-HIV activity against multidrug resistant HIV TM strain by inhibition of HIV p24 antigen expression in peripheral blood mononuclear cells(PBMC); assay type: functional, organism-based
Procedure, shortened: (§1)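 Read-out was HIV p24 antigen expression in peripheral blood mononuclear cells infected with multidrug-resistant HIV-1. Values with standard deviation are means of at least three experiments, and values without one come from a single experiment. Wild-type strain HIV104pre was the reference. Protease amino acid substitutions of each strain were characterised.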

[5] = tested on: Human immunodeficiency virus 1; experiment: Anti-HIV activity against multidrug resistant HIV MM strain by inhibition of HIV p24 antigen expression in peripheral blood mononuclear cells(PBMC); assay type: functional, organism-based; procedure, shortened: as §1
[6] = tested on: Human immunodeficiency virus 1; experiment: Anti-HIV activity against multidrug resistant HIV JSL strain by inhibition of HIV p24 antigen expression in peripheral blood mononuclear cells(PBMC); assay type: functional, organism-based; procedure, shortened: as §1
[7] = molecular target: Human immunodeficiency virus type 1 protease (Human immunodeficiency virus 1, UniProt Q72874); experiment: Inhibitory activity against HIV-1 protease
Procedure, shortened: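 Ki against HIV-1 protease. Enzyme reaction rate was obtained by SELDI-MS quantitation of the remaining parent peptide substrate.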

[8] = Selectivity index was determined as ratio of reduction of the viability of mock-infected MT-2 cells/inhibition of HIV-1 induced cytopathogenicity in MT-2 cells.; assay type: functional, MT2

Row | Compound | pIC50 (MT2 [1]) | pIC50 [2] | CC50 (MT2 [3]) [nM] | pIC50 [4] | pIC50 [5] | pIC50 [6] | pKi [7] | SI [8]
1 | CC(C)(C)NC(=O)[C@@H]1C[C@@H]2CCCC[C@@H]2CN1C[C@@H](O)[C@H](Cc1ccccc1)NC(=O)[C@H](CC(N)=O)NC(=O)c1ccc2ccccc2n1 | 7.77 | 7.72 | 11000 | – | – | – | – | –
2 | CC(C)CN(C[C@@H](O)[C@H](Cc1ccccc1)NC(=O)O[C@H]1CCOC1)S(=O)(=O)c1ccc(N)cc1 | 7.44 | 7.70 | > 100000 | 6.32 | 6.28 | 6.10 | – | –
3 | CC(C)CN(C[C@H](O)[C@@H](/C=C/[C@@H](C[S+]([O-])c1ccc2ccccc2c1)NS(C)(=O)=O)Cc1ccccc1)S(=O)(=O)c1ccc(N)cc1 (some centres not stated) | < 6.00 | – | – | – | – | – | – | –
4 | CC(C)CN(C[C@@H](O)[C@H](Cc1ccccc1)NC(=O)[C@@H](C[S+]([O-])c1ccc2ccccc2c1)NS(C)(=O)=O)S(=O)(=O)c1ccc(N)cc1 (some centres not stated) | 7.18 | 7.51 | 33000 | 7.37 | 7.44 | 7.60 | 10.00 | 500
5 | CC(C)(C)NC(=O)[C@@H]1C[C@@H]2CCCC[C@@H]2CN1CC(O)[C@@H](/C=C/[C@@H](C[S+]([O-])c1ccc2ccccc2c1)NS(C)(=O)=O)Cc1ccccc1 (some centres not stated) | < 6.00 | – | – | – | – | – | – | –
6 | CC(C)(C)NC(=O)[C@@H]1C[C@@H]2CCCC[C@@H]2CN1C[C@@H](O)[C@H](Cc1ccccc1)NC(=O)[C@@H](C[S+]([O-])c1ccc2ccccc2c1)NS(C)(=O)=O (some centres not stated) | 8.02 | 7.82 | 3900 | 7.47 | 7.49 | 6.66 | 9.92 | 410
7 | CC(C)(C)NC(=O)[C@@H]1C[C@@H]2CCCC[C@@H]2CN1CC(O)[C@@H](/C=C/[C@@H](CS(=O)(=O)c1ccc2ccccc2c1)NS(C)(=O)=O)Cc1ccccc1 (some centres not stated) | < 6.00 | – | – | – | – | – | – | –
8 | CC(C)CN(C[C@@H](O)[C@@H](/C=C/[C@@H](C[S+]([O-])c1ccc2ccccc2c1)NS(C)(=O)=O)Cc1ccccc1)S(=O)(=O)c1ccc(N)cc1 (some centres not stated) | 6.80 | 6.74 | 8000 | < 6.00 | 6.28 | 6.47 | 9.42 | 58
9 | Cc1cn([C@H]2C[C@H](N=[N+]=[N-])[C@@H](CO)O2)c(=O)[nH]c1=O [ZIDOVUDINE] | 7.57 | 8.60 | > 100000 | 7.37 | 7.43 | 7.19 | – | –

— ChEMBL document CHEMBL1144922 (J Med Chem, 2003)
